system: SK-MEL-5; experiment: Growth inhibition of human SK-MEL-5 cells assessed as cell growth at 100 uM incubated for 48 hrs by sulforhodamine B assay relative to control; format: functional; conditions: read-out: Activity

Compound | growth at 100 µM [%]
CN1CCc2nc3sc(C(N)=O)c(N)c3c(-c3cccs3)c2C1 | -42

system: Hs-578T; experiment: Growth inhibition of human Hs-578T cells assessed as cell growth at 0.01 uM incubated for 48 hrs by sulforhodamine B assay relative to control; format: functional; conditions: read-out: Activity

Compound | growth at 0.01 µM [%]
CN1CCc2nc3sc(C(N)=O)c(N)c3c(-c3cccs3)c2C1 | 95

system: SF-295; experiment: Growth inhibition of human SF-295 cells assessed as cell growth at 100 uM incubated for 48 hrs by sulforhodamine B assay relative to control; format: functional; conditions: read-out: Activity

Compound | growth at 100 µM [%]
CN1CCc2nc3sc(C(N)=O)c(N)c3c(-c3cccs3)c2C1 | 4

system: K562; experiment: Growth inhibition of human K562 cells assessed as cell growth at 0.01 uM incubated for 48 hrs by sulforhodamine B assay relative to control; format: functional; conditions: read-out: Activity

Compound | growth at 0.01 µM [%]
CN1CCc2nc3sc(C(N)=O)c(N)c3c(-c3cccs3)c2C1 | 96

system: HT-29; experiment: Growth inhibition of human HT-29 cells incubated for 48 hrs by sulforhodamine B assay; format: functional; conditions: not given
Outline: (§1)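 NCI60 panel at the NCI Developmental Therapeutics Program. Only compounds active in the 10 µM screen went to dose-response testing. GI50, the concentration giving 50% of maximal inhibition of proliferation, and TGI, the concentration giving total growth inhibition, were derived from the dose-response curves.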

Compound | GI50 [µM] | LC50 [µM] | TGI [µM]
CN1CCc2nc3sc(C(N)=O)c(N)c3c(-c3cccs3)c2C1 | 3.11 | > 100 | 70.9

system: RPMI-8226; experiment: Growth inhibition of human RPMI-8226 cells assessed as cell growth at 0.01 uM incubated for 48 hrs by sulforhodamine B assay relative to control; format: functional; conditions: read-out: Activity

Compound | growth at 0.01 µM [%]
CN1CCc2nc3sc(C(N)=O)c(N)c3c(-c3cccs3)c2C1 | 108

system: HCT-116; experiment: Growth inhibition of human HCT-116 cells assessed as cell growth at 100 uM incubated for 48 hrs by sulforhodamine B assay relative to control; format: functional; conditions: read-out: Activity

Compound | growth at 100 µM [%]
CN1CCc2nc3sc(C(N)=O)c(N)c3c(-c3cccs3)c2C1 | 3

system: A498; experiment: Growth inhibition of human A498 cells assessed as cell growth at 0.1 uM incubated for 48 hrs by sulforhodamine B assay relative to control; format: functional; conditions: read-out: Activity
Outline: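 NCI Developmental Therapeutics Program NCI60 panel. Compounds that were active in the 10 µM one-dose screen went on to dose–response testing. Growth at each concentration is expressed relative to untreated control (100%). GI50 (concentration giving 50% of maximal inhibition of proliferation) and TGI (concentration giving total growth inhibition) were derived from the curves.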

Compound | growth at 0.1 µM [%]
CN1CCc2nc3sc(C(N)=O)c(N)c3c(-c3cccs3)c2C1 | 111

system: HOP-92; experiment: Growth inhibition of human HOP-92 cells assessed as cell growth at 100 uM incubated for 48 hrs by sulforhodamine B assay relative to control; format: functional; conditions: read-out: Activity

Compound | growth at 100 µM [%]
CN1CCc2nc3sc(C(N)=O)c(N)c3c(-c3cccs3)c2C1 | -1

system: MCF7; experiment: Growth inhibition of human MCF7 cells assessed as cell growth at 0.1 uM incubated for 48 hrs by sulforhodamine B assay relative to control; format: functional; conditions: read-out: Activity

Compound | growth at 0.1 µM [%]
CN1CCc2nc3sc(C(N)=O)c(N)c3c(-c3cccs3)c2C1 | 107

system: SW-620; experiment: Growth inhibition of human SW-620 cells assessed as cell growth at 0.1 uM incubated for 48 hrs by sulforhodamine B assay relative to control; format: functional; conditions: read-out: Activity

Compound | growth at 0.1 µM [%]
CN1CCc2nc3sc(C(N)=O)c(N)c3c(-c3cccs3)c2C1 | 110

system: SNB-19; experiment: Growth inhibition of human SNB-19 cells incubated for 48 hrs by sulforhodamine B assay; format: functional; conditions: not given
Outline: (§2)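 NCI DTP 60-line human tumour panel. Dose-response curves were run only for ligands active in the initial 10 µM screen. GI50 (concentration giving 50% of maximal inhibition of proliferation) and TGI (concentration giving total growth inhibition) were derived from these curves.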

Compound | GI50 [µM] | LC50 [µM] | TGI [µM]
CN1CCc2nc3sc(C(N)=O)c(N)c3c(-c3cccs3)c2C1 | 4.34 | > 100 | > 100

system: SF-268; experiment: Growth inhibition of human SF-268 cells incubated for 48 hrs by sulforhodamine B assay; format: functional; conditions: not given; outline: as §2

Compound | GI50 [µM] | LC50 (concentration killing 50% of cells) [µM] | TGI [µM]
CN1CCc2nc3sc(C(N)=O)c(N)c3c(-c3cccs3)c2C1 | 3.85 | > 100 | > 100

system: SK-OV-3; experiment: Growth inhibition of human SK-OV-3 cells incubated for 48 hrs by sulforhodamine B assay; format: functional; conditions: not given; outline: as §2

Compound | GI50 [µM] | TGI [µM]
CN1CCc2nc3sc(C(N)=O)c(N)c3c(-c3cccs3)c2C1 | 3.35 | > 100

same assay, conditions: read-out: LC50 (the source's name)

Compound | CC50 [µM]
CN1CCc2nc3sc(C(N)=O)c(N)c3c(-c3cccs3)c2C1 | > 100

system: SN12C; experiment: Growth inhibition of human SN12C cells assessed as cell growth at 0.1 uM incubated for 48 hrs by sulforhodamine B assay relative to control; format: functional; conditions: read-out: Activity

Compound | growth at 0.1 µM [%]
CN1CCc2nc3sc(C(N)=O)c(N)c3c(-c3cccs3)c2C1 | 93

system: PC-3; experiment: Growth inhibition of human PC-3 cells assessed as cell growth at 100 uM incubated for 48 hrs by sulforhodamine B assay relative to control; format: functional; conditions: read-out: Activity

Compound | growth at 100 µM [%]
CN1CCc2nc3sc(C(N)=O)c(N)c3c(-c3cccs3)c2C1 | 6

system: SR; experiment: Growth inhibition of human SR cells assessed as cell growth at 100 uM incubated for 48 hrs by sulforhodamine B assay relative to control; format: functional; conditions: read-out: Activity

Compound | growth at 100 µM [%]
CN1CCc2nc3sc(C(N)=O)c(N)c3c(-c3cccs3)c2C1 | -19

system: K562; experiment: Growth inhibition of human K562 cells incubated for 48 hrs by sulforhodamine B assay; format: functional; conditions: not given; outline: as §1

Compound | GI50 [µM]
CN1CCc2nc3sc(C(N)=O)c(N)c3c(-c3cccs3)c2C1 | 4.99
